{"data": "Assay results pooled from the literature", "ACHE": "Acetylcholinesterase (ACHE, Homo sapiens, UniProt P22303)", "note": "Each line is one published result; the experiments were not run side by side."}
{"Structure (SMILES)": "CCc1ccc(N2C(=O)/C(=C3/C(=O)N(C)c4ccc(Cl)cc43)NC2=S)cc1", "target": "ACHE", "test": "enzyme activity, inhibitor, Ellman", "setting": "5 µM", "measurement": "inhibition", "value": "84%"}
{"Structure (SMILES)": "COc1cc(/C=C/C(=O)O)ccc1OCc1cn(CC(=O)Nc2ccccc2C)nn1", "target": "ACHE", "test": "enzyme activity, inhibitor, Ellman", "setting": "40 µM", "measurement": "inhibition", "value": "30.9%"}
{"Structure (SMILES)": "[2H]c1c([2H])c([C@]2([2H])CCCN2C(=O)C(C)(C)Oc2ccc3cn[nH]c3c2)c([2H])c([2H])c1C([2H])([2H])[2H]", "target": "Ephrin type-A receptor 2 (EPHA2, Homo sapiens, UniProt P29317)", "test": "binding, competition with immobilised ligand", "setting": "1 µM", "measurement": "remaining binding", "value": "99%"}
{"Structure (SMILES)": "CC(C)CC(=O)OC[C@H]1O[C@@](C#N)(c2ccc3c(N)ncnn23)[C@H](O)[C@@H]1O", "target": "ACHE", "test": "enzyme activity, inhibitor", "setting": "20 µM", "measurement": "inhibition", "value": "3%"}
{"Structure (SMILES)": "COc1cc(/C=C/C(=O)O)ccc1OCc1cn(CC(=O)Nc2ccccc2[N+](=O)[O-])nn1", "target": "ACHE", "test": "enzyme activity, inhibitor, Ellman", "setting": "40 µM", "measurement": "inhibition", "value": "22.1%"}
{"Structure (SMILES)": "C1CO1.C=O.CC(C)(C)CC(C)(C)c1ccc(O)cc1", "target": "Mitogen-activated protein kinase 3 (MAPK3, Homo sapiens, UniProt P27361)", "test": "enzyme activity, inhibitor, ADP detection", "setting": "10 µM", "measurement": "inhibition", "value": "45.2%"}
{"Structure (SMILES)": "CN1C(=O)/C(=N\\Nc2ncc(-c3cc4ccccc4oc3=O)s2)c2cc(Cl)ccc21", "target": "ACHE", "test": "enzyme activity, inhibitor, Ellman", "setting": "1 µM", "measurement": "inhibition", "value": "90%"}
{"Structure (SMILES)": "CCCCC(=O)Nc1ccc(-c2ccc3ncn(CCC)c(=O)c3c2)cn1", "target": "Serine/threonine-protein kinase PknB (pknB, Mycobacterium tuberculosis, UniProt P9WI81)", "test": "binding, competition with immobilised ligand", "setting": "0.5 µM", "measurement": "remaining binding", "value": "100%"}
{"Structure (SMILES)": "COc1cc(/C=C/C(=O)O)ccc1OCc1cn(CC(=O)Nc2ccc(C)cc2)nn1", "target": "ACHE", "test": "enzyme activity, inhibitor, Ellman", "setting": "40 µM", "measurement": "inhibition", "value": "46%"}
